Screens deposited in PubChem by The Scripps Research Institute Molecular Screening Center.
ADAM17 inh – inhibits human ADAM17; AID 720648; inhibition, % at 6.95 µM; actives 0.83% (n = 370,000); P78536; recombinant ADAM17, EDANS/DABCYL FRET peptide cleavage;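 active = inhibition above the mean of compounds lying between control limits plus 3 SD, set per campaign, cut at about 8.5% in these data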
DDE Tn7 FP inh – inhibitors of Tn7 peptide binding to human fibrin DD(E) | P02675 | FP displacement of FITC-Tn7 peptide from fibrin DD(E); 0% = median of compound wells per plate | inhibition, % at 8.3 µM | actives 0.13% (n = 370,000) | AID 720508;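 active = inhibition above the mean of compounds falling within the control limits plus 3 SD of them, cut at about 14% in these data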
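Measure: % inhibition scaled between sample-field median and high-control FP; Test system: human fibrin DD(E); Quantity: 2 µM final DD(E) protein; Doses: one dose, 8.3 µM nominal; Schedule: compound with protein 10 min, then 3 h after probe, room temperature; Detection: fluorescence polarization; Medium: Tris buffer with calcium and detergent, pH 7.8.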
PLCb3 inh – inhibitors of human phospholipase C beta3; Q01970; Purified PLC-beta3, fluorogenic substrate, fluorescence; inhibition, % at 12.2 µM; actives 0.18% (n = 370,000); AID 720704; in the data active = inhibition above about 11%
Tn6 DDE FP – DD(E)-Tn6 binding inhibition, primary FP screen. AID 720509. inhibition, % at 8.3 µM. actives 0.21% (n = 370,000). Fibrin DD(E) TRITC-Tn6 fluorescence polarization displacement. P02675;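 active = inhibition above a per-campaign cutoff: mean of compounds within control limits plus 3 SD, cut at about 15% in these data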
ADAM10 inh – ADAM10 inhibition, QFRET primary screen | O14672 | recombinant ADAM10, EDANS/DABCYL FRET peptide cleavage, 3 h | inhibition, % at 7 µM | actives 0.62% (n = 370,000);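 active = inhibition above a per-campaign cutoff equal to the mean of compounds falling between control-based bounds plus 3 SD, cut at about 20% in these data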
PLC-gamma1 inh – inhibitors of human phospholipase C gamma1 | purified PLC-gamma1, fluorogenic substrate, fluorescence | inhibition, % at 12.2 µM | actives 0.84% (n = 370,000) | AID 720700; in the data active = inhibition above about 9.5%
Large screens that a line does not name were inactive. The list is not random: actives were taken first. Their share in the collection is about 2.3%.

CN(C(=O)CCn1nnc(-c2cccs2)n1)C1CCCCC1	none
N#CCCN(CCC#N)C(=O)C1c2ccccc2Oc2ccccc21	Tn6 DDE FP 59
CCN(CC)C(=O)CC[C@H]1CC[C@]2(CCCN(Cc3cccnc3)C2)O1	none
Nc1ccc(N2CCN(CCCCN3C(=O)C4CCCN4C3=O)CC2)cc1 (centres undefined)	Tn6 DDE FP 50
O=C(COC(=O)CNC(=O)c1ccc(Cl)cc1Cl)NC(=O)NCc1ccccc1	PLC-gamma1 inh 11
OC(c1ccccc1)c1ncc(-c2ccc(Cl)cc2)[nH]1 (centres undefined)	none
CCc1nnc(N/N=C/c2c(C)[nH]c3ccccc23)n1N	PLC-gamma1 inh 10
O=C(O)c1cc(O)c2c(c1)[C@@H]([C@H]1c3cc(C(=O)O)cc(O)c3C(=O)c3c(O[C@@H]4O[C@H](CO)[C@@H](O)[C@H](O)[C@H]4O)cccc31)c1cccc(OC3O[C@H](CO)[C@@H](O)[C@H](O)[C@H]3O)c1C2=O (some centres undefined)	PLCb3 inh 12
CCCc1nc2ccccc2c(C(=O)OCC(=O)Nc2cccc(S(=O)(=O)N3CCOCC3)c2)c1CC	ADAM17 inh 17, ADAM10 inh 32
C#CCNC(=O)C[C@H]1C[C@@]2(C(=O)OC)C(=C[C@H](COCc3ccccc3)O[C@@H]2C)N(Cc2ccccc2)C1=O	none
CCCCCC(=O)Nc1ccc(S(=O)(=O)Nc2cc(OC)nc(OC)n2)cc1	none
COc1cc(C2NCC(c3ccc(Cl)cc3Cl)c3c2[nH]c2ccccc32)cc(OC)c1OC (centres undefined)	ADAM17 inh 22, ADAM10 inh 47
COc1cccc(Oc2cn[nH]c2-c2ccc(OC)cc2O)c1	none
O=C(Nc1ccc(Br)cc1)c1cccc(N2C(=O)C3C4C=CC(C4)C3C2=O)c1 (centres undefined)	PLC-gamma1 inh 14
Cc1ccccc1NC(=O)CNC(=O)c1ccc(C(F)(F)F)cc1	none
CC(C)NC(=O)c1ccc(-c2ccccc2C(F)(F)F)o1	none
Cc1ccc(-n2c(SCC(=O)Nc3cccc4ccccc34)nnc2-c2cnccn2)cc1	none
Cc1ccc(S(=O)(=O)/N=C2\SC(CC(=O)Nc3ccc(F)cc3)C(=O)N2c2ccccc2)cc1 (centres undefined)	PLCb3 inh 11
O=C(CNc1cccc([N+](=O)[O-])c1)N1CCN(S(=O)(=O)c2ccc(Cl)cc2)CC1	PLCb3 inh 12
CC(C)(C)OC(=O)[C@H](Cc1ccccc1)NC(=O)c1nc[nH]c1C(=O)N[C@@H](CCCCN)C(=O)OC(C)(C)C	none
CCCOc1ccc(N2C(=O)CC(N3CCN(C(=O)c4ccco4)CC3)C2=O)cc1 (centres undefined)	Tn6 DDE FP 17
O=C(CNc1cccc(S(=O)(=O)N2CCCCCC2)c1)Nc1cccc([N+](=O)[O-])c1	none
NC(=O)CC(NC(=O)Cc1cccc2ccccc12)c1ccc(N2CCC(N3CCCCC3)CC2)c([N+](=O)[O-])c1 (centres undefined)	none
CN1CCc2ccccc2C1C1CCNCC1 (centres undefined)	none
Nc1c(-c2cccc(Cl)c2)cnn1-c1cccc(C(F)(F)F)c1	ADAM17 inh 8.6
O=C(CCCN1C(=O)/C(=C/c2ccccc2Cl)SC1=S)NNC(=O)c1ccc(Cl)cc1Cl	ADAM10 inh 21
COc1ccc(CC(=O)Cc2ccc(OC)c(OC)c2)cc1OC	DDE Tn7 FP inh 14
Cc1ccnc(NC(=S)N2CC3CN(c4cccc(C(F)(F)F)c4)CC3C2)c1 (centres undefined)	none
COc1ccc(-c2cc(-c3ccccc3O)[nH]n2)cc1	none
COC(=O)[C@]12C[C@H](CC(=O)N3CCSCC3)C(=O)N(Cc3ccco3)C1=C[C@H](C(C)(C)C)O[C@@H]2C	none
O=C(CNC(=O)c1ccc(Cl)cc1Cl)OCc1ccccc1	none
CC(C)[C@H](NC(=O)OCc1ccccc1)C(=O)OCC(=O)NC1(C#N)CCCC1	DDE Tn7 FP inh 15
COc1ccccc1NC(=O)c1ccc(C)c(S(=O)(=O)N2CCCCC2)c1	PLC-gamma1 inh 13
CC[n+]1ccc(/C=C/c2ccc(N(C)C)cc2)c2ccccc21	Tn6 DDE FP 39
CC1=CN2C(=N)/C(=C/c3ccco3)C(=O)N=C2S1	none
Cc1ccc(OCC(=O)NNC(=O)c2ccc3c(=O)n4c(nc3c2)CCC4)cc1	none
O=C(Nc1nnc(Cc2ccccc2)s1)Nc1ccccc1F	PLC-gamma1 inh 12
O=C1NC[C@@H](CCCCN2CCN(CCC3CCCCC3)C(=O)C2=O)N(Cc2ccccc2)C1=O	PLC-gamma1 inh 14
Cn1c2ccccc2c(=O)c2c(=O)n(CCCc3ccccc3)cnc21	none
CCC1(C(=O)O)NC(c2cc(OC)ccc2O)C2C(=O)N(Cc3ccccc3)C(=O)C21 (centres undefined)	ADAM10 inh 22
O=C1CC(c2ccc3c(c2)OCO3)N=C2N(Cc3ccc4c(c3)OCO4)C/C(=C/c3ccccc3)N12 (centres undefined)	none
Oc1ccc(C[C@H]2CNC(=S)N2CC2CCCN2C[C@H](Cc2ccc(O)cc2)N2C[C@H](Cc3ccc(O)cc3)N(CC3CCCCC3)C2=S)cc1 (some centres undefined)	Tn6 DDE FP 26, ADAM10 inh 22
O=C(NC1CCCCN(Cc2ccc(OC(F)(F)F)cc2)C1=O)c1cccc(C(F)(F)F)c1 (centres undefined)	none
O=C(/C=C/c1ccccc1)c1ccc(NC2=NCCCS2)cc1	none
CC(C)(C)S(=O)N1Cc2cc(C(=O)NCc3ccc(Oc4ccccc4)cc3)nc(-c3cccc(-c4cc5ccccc5o4)c3)c2[C@H]1CCO (some centres undefined)	Tn6 DDE FP 17
CC(=O)C(C(C)=O)c1c(Cl)c(O)c(O)c2c(C(=O)c3ccccc3)coc12	ADAM17 inh 15, ADAM10 inh 32
Cc1ccc(N(CC(O)Cn2c3ccccc3c3ccccc32)S(C)(=O)=O)cc1 (centres undefined)	none
COc1cc2c(cc1OC)C(C)=NCC2	Tn6 DDE FP 19
O=C(NCCc1ccccc1)c1ccc(S(=O)(=O)N2CCCCC2)cc1	none
CC(C)c1cc(C(C)C)c(S(=O)(=O)N2CCC(C(=O)NCC3COCCO3)CC2)c(C(C)C)c1 (centres undefined)	none
CCOC(=O)[C@@]12CCCC3=C1N(CCC3)C(=O)[C@H]2CC(=O)NCc1ccc(C)o1	none
Cc1ccc(OCCNC(=O)c2cccc(C)c2)cc1	none
